Experimental data of several laboratories.
Each line is one published result; the experiments were not run side by side.
Cell line: HepG2
Effect on: cell growth or viability

N=C(N)NCc1ccc(NC(=O)c2ccc(C(=O)Nc3cnc(C4=CCN(C(=N)N)CC4)cn3)cc2)cc1
CC50 (MTS; 24 h): 585 µM

Cc1ccc(-c2nc(Nc3ccc(C(=O)N4CCC(N5CCCC5)CC4)cc3)ncc2Cl)s1
CC50 (44 h): 9.3 µM

Cc1cn(CC(c2cn(C)c3ccccc23)c2cn(C)c3ccccc23)nn1
CC50 (MTS; 24 h): > 20 µM

O=[N+]([O-])c1ccc(-c2nc3cccc(O)c3[nH]2)o1
CC50 (resazurin; 72 h): 37 µM

COC(=O)c1c(C)ncn1CC(c1c[nH]c2ccc(C)cc12)c1c[nH]c2ccc(C)cc12
CC50 (MTS; 24 h): > 20 µM

N=C(N)NCc1ccc(NC(=O)c2ccc(C(=O)Nc3ccc(C4=CCN(C(=N)N)CC4)cc3)nc2)cc1
CC50 (MTS; 24 h): > 117 µM

COc1ccc(NC(=O)N2CCCCN3C[C@H](c4ccc(C#Cc5ccccc5)cc4)[C@@H]3C2)cc1
CC50: 10 µM

N=C(N)NCc1ccc(NC(=O)c2ccc(C(=O)Nc3ccc(C4=CCN(C(=N)N)CC4)cn3)cc2)cc1
CC50 (MTS; 24 h): 353 µM

CCOC(=O)c1c(C)ncn1CC(c1cn(C)c2ccc([N+](=O)[O-])cc12)c1cn(C)c2ccc([N+](=O)[O-])cc12
CC50 (MTS; 24 h): > 20 µM

CC(C)c1c(C(=O)Nc2ccccc2)c(-c2ccccc2)c(-c2ccc(F)cc2)n1CC[C@@H](O)C[C@@H](O)CC(=O)O
CC50 (MTT; 24 h): ~100 µM

COc1ccc(NC(=O)N2CCCCN3[C@H](COCCC(=O)O)[C@H](c4ccc(C#Cc5ccccc5)cc4)[C@@H]3C2)cc1
CC50: > 40 µM

CC(=O)Oc1ccccc1C(=O)O
CC50 (ATP luminescence): > 1000 µM

COC(=O)c1c(C)ncn1CC(c1cn(C)c2ccccc12)c1cn(C)c2ccccc12
CC50 (MTS; 24 h): > 20 µM

NCC(=O)CCC(=O)O
CC50 (ATP luminescence): > 1000 µM

Cc1cc(Nc2ccc(S(F)(F)(F)(F)F)cc2)n2ncnc2n1
CC50: > 50 µM

O=C(NCCCN1CCOCC1)c1ccc(Nc2ncc(Cl)c(-c3ccc(Cl)s3)n2)cc1
CC50 (44 h): 4.9 µM
